Reference: ChEMBL document CHEMBL1147547, “Novel GSK-3 inhibitors with improved cellular activity” (Bioorg Med Chem Lett, 2004)
Active and inactive are the calls of the source. No cut-off for these calls is given here.

Assays:
[1] = biological target: T1, Glycogen synthase kinase-3 (Homo sapiens, UniProt P49840+P49841); assay: Maximal glycogen synthesis in rat L6 skeletal muscle cells in response to 1 uM insulin; format: functional, cell-based
Method in brief: (§1)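 Rat L6 muscle cells, with glycogen synthesis tracked as 14C-glucose incorporated into glycogen. Maximum glycogen produced by the compound is expressed as a percentage of the maximum produced by 1 µM insulin.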

[2] = system: MDCK; assay: Cell permeation in MDCK cells; format: functional, Canis lupus familiaris
[3] = biological target: T1, Glycogen synthase kinase-3; assay: Stimulation of glycogen synthesis in rat skeletal muscle L6 cells
[4] = biological target: T1, Glycogen synthase kinase-3; assay: Inhibition of glycogen synthase kinase-3 (GSK3-beta); format: protein assay
Method in brief: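 GSK-3β (20 nM final) in HEPES pH 7.2 with 10 mM MgCl2, 0.1 mg/mL BSA, 1 mM DTT, 0.3 mg/mL heparin. Substrate 2.8 µM biotinylated phospho-primed GS peptide, with 2.5 µM ATP plus [γ-33P]-ATP. Stopped after 40 min with EDTA. Streptavidin SPA beads added and counted. Reported as pIC50.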

[5] = biological target: T1, Glycogen synthase kinase-3; assay: Maximal glycogen synthesis in rat L6 skeletal muscle cells in response to 1 uM insulin (inactive); format: functional, cell-based; method in brief: as §1

T1 sequence (P49840 whole entry, looked up): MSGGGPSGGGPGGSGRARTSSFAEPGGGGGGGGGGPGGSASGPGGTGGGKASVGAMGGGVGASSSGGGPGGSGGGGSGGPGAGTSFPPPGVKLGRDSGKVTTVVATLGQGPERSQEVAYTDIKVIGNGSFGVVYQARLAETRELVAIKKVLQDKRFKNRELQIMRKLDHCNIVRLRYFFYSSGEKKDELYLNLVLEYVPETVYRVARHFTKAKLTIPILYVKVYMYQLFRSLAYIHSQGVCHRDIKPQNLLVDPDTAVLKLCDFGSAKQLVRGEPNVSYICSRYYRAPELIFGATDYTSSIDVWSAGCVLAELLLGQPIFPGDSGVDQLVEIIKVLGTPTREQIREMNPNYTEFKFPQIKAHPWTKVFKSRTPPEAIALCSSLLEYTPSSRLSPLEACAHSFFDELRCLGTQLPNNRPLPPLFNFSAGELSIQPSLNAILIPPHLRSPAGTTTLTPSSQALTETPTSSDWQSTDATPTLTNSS
T1 sequence (P49841 whole entry, looked up): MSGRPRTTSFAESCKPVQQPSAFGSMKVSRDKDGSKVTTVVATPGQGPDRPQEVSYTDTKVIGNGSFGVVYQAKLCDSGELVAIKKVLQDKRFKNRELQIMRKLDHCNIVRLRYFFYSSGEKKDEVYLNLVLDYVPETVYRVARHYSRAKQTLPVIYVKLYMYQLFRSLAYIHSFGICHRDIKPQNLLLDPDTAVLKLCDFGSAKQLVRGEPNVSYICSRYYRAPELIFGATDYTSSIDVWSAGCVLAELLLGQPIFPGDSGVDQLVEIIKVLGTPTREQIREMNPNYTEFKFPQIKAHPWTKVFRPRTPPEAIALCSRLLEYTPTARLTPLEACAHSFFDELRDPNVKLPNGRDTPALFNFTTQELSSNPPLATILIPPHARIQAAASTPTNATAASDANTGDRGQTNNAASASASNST

Structure (SMILES) | Max [1] [%] | EC50 [3] [µM] | Log IC50 [4] | Max [5] | Cell permeation [2] [nm/s]
COc1cccc(-n2ncc3c(N/N=C/c4ccncc4)ncnc32)c1 [GW784752X] | 37 | 0.22 |  |  | 127
COc1cccc(-n2ncc3c(N/N=C/c4ccc(F)cc4)ncnc32)c1 [GW817396X] |  |  | -8.1 | inactive | 5
Fc1ccc(/C=N/Nc2ncnc3c2cnn3-c2cccc3[nH]cnc23)cc1 | 57 | 0.23 | -8.2 |  | 92
C(=N\Nc1ncnc2c1cnn2-c1cccc2[nH]cnc12)/c1ccncc1 | 45 | 0.11 | -8.4 |  | 212
CS(=O)(=O)c1ccc(/C=N/Nc2ncnc3c2cnn3-c2cccc3[nH]cnc23)cc1 | 54 | 0.24 | -8.3 |  | 61
O=C(O)c1ccc(/C=N/Nc2ncnc3c2cnn3-c2cccc3[nH]cnc23)cc1 | 42 | 2.73 | -8.3 |  | 17
COc1cccc(-n2ncc3c(N/N=C/c4ccc(S(C)(=O)=O)cc4)ncnc32)c1 [PYRAZOLOPYRIMIDINE 2] | 19 | 0.31 | -8.6 |  | 168

Now from value to compound, other results behind:

Max [1] [%] | EC50 [3] [µM] | Log IC50 [4] | Max [5] | Structure (SMILES) | Cell permeation [2] [nm/s]
 |  | -6.2 |  | Fc1ccc(/C=N/Nc2ncnc3c2cnn3-c2ccccc2)cc1 | 5
48 | 1.22 | -7 |  | C(=N\Nc1ncnc2c1cnn2-c1ccccc1)/c1ccncc1 | 99
46 | 1.88 | -7.5 |  | COc1cccc(-n2ncc3c(N/N=C/c4ccc(C(=O)O)cc4)ncnc32)c1 | 65
26 | 4 | -7.8 |  | COc1cccc(-n2ncc3c(N/N=C/c4ccc(C(=O)NCCN(C)C)cc4)ncnc32)c1 | 15
76 | 2.33 | -8.8 |  | CN(C)CCNC(=O)c1ccc(/C=N/Nc2ncnc3c2cnn3-c2cccc3[nH]cnc23)cc1 [PYRAZOLOPYRIMIDINE 1] | 15
 |  | -7.7 |  | CN(C)CCNC(=O)c1ccc(/C=N/Nc2ncnc3c2cnn3-c2ccccc2)cc1 | 98
